SENP1 FRET inh: inhibitors of human SENP1 SUMO protease catalytic domain. Q9P0U3. recombinant SENP1 catalytic domain, CyPet-SUMO1-YPet FRET cleavage. inhibition, % at 10 µM. actives 0.21% (n = 360,000);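 active means inhibition at least 30% at 10 µM, raw YFP signal under a set limit, fluorescence ratio 0.5 to 1.5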
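material = recombinant human SENP1 catalytic domain, His6-tagged | quantity = 20 pM enzyme | reagent = 25 nM SUMO1 FRET substrate | compound dosing = 10 µM single point, 0.5% DMSO | timing = 50 min enzyme reaction, room temperature, light-protected | detection = FRET, CFP and YFP emission | control set = no-enzyme low, enzyme-DMSO high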
FXN GAA850 act: increases GAA850 frataxin promoter reporter activity; HEK293 lucGAA850 FXN promoter luciferase reporter, 24 h; percent of 10 µM SAHA response; actives 0.56% (n = 360,000); activation, % at 6 µM;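 active means activation above the average of all compounds screened plus 3 SD, cutoff fixed separately per campaign, cut at about 7.5% in these data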
AHR activator: activates the human aryl hydrocarbon receptor; P35869; AHR-responsive luciferase reporter cells, luminescence; activation, % at 5 µM; actives 2.5% (n = 320,000); AID 2796; in the data active means activation above about 47%
HDAC3 inh: inhibitors of human histone deacetylase 3. inhibition, % at 8.3 µM. recombinant HDAC3, fluorogenic peptide/trypsin coupled, fluorescence. actives 0.15% (n = 320,000). O15379. AID 2718; in the data active means inhibition above about 26%, passing the limit was not always enough
Target sequence (O15379 whole entry, looked up): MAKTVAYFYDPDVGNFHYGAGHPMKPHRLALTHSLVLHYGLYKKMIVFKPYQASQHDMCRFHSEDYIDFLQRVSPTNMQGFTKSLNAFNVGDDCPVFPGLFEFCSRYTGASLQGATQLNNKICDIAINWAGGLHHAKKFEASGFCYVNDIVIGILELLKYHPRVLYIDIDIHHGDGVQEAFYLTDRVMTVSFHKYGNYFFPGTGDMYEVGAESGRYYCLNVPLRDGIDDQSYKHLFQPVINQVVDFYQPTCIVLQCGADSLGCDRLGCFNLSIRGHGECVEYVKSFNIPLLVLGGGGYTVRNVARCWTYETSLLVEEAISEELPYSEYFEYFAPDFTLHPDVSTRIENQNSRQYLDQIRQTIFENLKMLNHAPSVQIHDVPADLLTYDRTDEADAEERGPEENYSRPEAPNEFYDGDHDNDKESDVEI
M18AAP inhibitor: blocks P. falciparum M18 aspartyl aminopeptidase. recombinant PfM18AAP, H-Glu-NHMec fluorogenic cleavage. inhibition, % at 7.35 µM. actives 1.2% (n = 290,000);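 active means inhibition above the campaign mean inhibition over all tested compounds plus 3 SD, cut at about 28% in these data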
CTSL1 counter: blocks F. hepatica cathepsin L1 in PFM18AAP counter-screen; recombinant F. hepatica cathepsin L1, Z-Leu-Arg-MCA fluorescence; actives 0.49% (n = 300,000); inhibition, % at 5.96 µM; AID 1906;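 active means inhibition above the mean of all tested compounds plus 3 SD, set per screening campaign, cut at about 17% in these data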
Hits are given with their value; i = inactive; ? = inconclusive; nt = not tested or not shown. Hits are enriched below; roughly 4.2% of the tested compounds scored in any of these assays.

SMILES | SENP1 FRET inh | FXN GAA850 act | AHR activator | HDAC3 inh | M18AAP inhibitor | CTSL1 counter
CN1CCS/C1=C/C=C1/SC(=S)N(Cc2ccccc2)C1=O | i | i | i | i | i | i
Oc1oc(-c2ccco2)nc1C=Nc1ccccc1 | i | i | i | i | i | i
O=C(Nc1nc2c(F)cccc2s1)C1CC1 | i | i | 48 | i | i | i
O=C(COc1ccccc1)Nc1cccc(-c2nc3ccccc3[nH]2)c1 | i | i | 79 | i | i | i
COCc1c(C#N)c(NCCc2ccccc2)nc(C)c1[N+](=O)[O-] | i | i | 78 | i | i | i
Cc1sc2nc(SCC(=O)N3CCCC3)[nH]c(=O)c2c1C | i | i | 59 | i | i | i
Cc1cc2nc3c(=O)n(CCc4ccccc4)c(=O)[nH]c3nc2cc1N | i | i | i | i | 34 | i
COc1ccc2c(c1)CCC1C2CCC2(C)C(O)C(=O)CC12 (centres undefined) | i | i | nt | nt | nt | nt
C/C(=N\Nc1nc(C)cc(C)n1)c1ccc(C)o1 | i | i | i | ? | i | i
Cc1ccc2c(c1)c1c(n2CC(O)Cn2c(C)nc3ccccc32)/C(=N\O)CCC1 (centres undefined) | i | i | i | 28 | i | i
CC1(C(=O)Nc2ccccc2)CCN1C(=O)C1(c2ccccc2)CC1 (centres undefined) | i | i | nt | nt | nt | nt
Cc1ccc(NC(=O)COC(=O)CNC(=O)C2CCCCC2)c(Br)c1 | i | i | i | i | i | 47.0
COc1ccc(NC(=O)CSc2nnc(N)s2)cc1S(=O)(=O)N1CCCCC1 | i | i | i | i | nt | nt
COC(=O)C(C)Oc1ccc(-c2nccc(-c3cccs3)n2)cc1 (centres undefined) | i | i | i | i | i | i
Cc1cccc(N=C2N=C(N)c3ccccc32)c1 | i | i | i | i | i | i
COc1ccc(-c2csc(NC3=NCCCCC3)n2)cc1 | i | i | 58 | i | i | i
O=C1c2ccccc2C(=O)N1CC(O)Cn1nnc2ccccc21 (centres undefined) | i | i | i | i | i | i
Cn1cc(CNC(=O)c2cc(COc3ccc4c(c3)CCCC4)on2)cn1 | i | i | i | i | 29.5 | i
CCOC(=O)/C(C#N)=C\c1cn(C)c2ccccc12 | i | i | i | i | i | i
CCOc1ccc(N2CC(=O)N/C2=N\c2nc(C)cc(C)n2)cc1 | i | i | 50.1 | i | i | i
CCCCCCCCN1C(=O)[C@H](CC(=O)NCc2cccc3ccccc23)C[C@@]2(C(=O)OCC)CCC=C12 | i | nt | nt | nt | nt | nt
O=C1/C(=C\c2cccnc2)Sc2ccccc21 | i | i | 52.8 | i | i | i
O=C(N/N=C/c1ccccc1C(F)(F)F)c1ccc2nc[nH]c2c1 | i | i | i | i | i | i
CCSc1nsc(NC(=O)Nc2cccc(OC)c2)n1 | i | i | i | i | i | i
O=C(Nc1ccccc1)N1CCCC1 | i | i | i | i | i | i
SMILES | SENP1 FRET inh | FXN GAA850 act | AHR activator | HDAC3 inh | M18AAP inhibitor | CTSL1 counter
CC(=O)c1cccc(NC(=O)C2Cc3c(-c4ccco4)ccnc3O2)c1 (centres undefined) | i | i | nt | nt | nt | nt
Cc1ccc(NC2=C/C(=N\S(=O)(=O)c3cccs3)c3ccccc3C2=O)c(C)c1 | i | i | i | i | i | 88.2
c1ccc(C2CSc3ccccc3N2)cc1 (centres undefined) | i | i | i | i | 41 | i
N#C/C(=C\c1ccco1)C(=O)Nc1ccc(S(N)(=O)=O)cc1 | i | i | i | i | i | i
Cc1cccc(C)c1NC(=O)[C@@]1(CC(=O)O)CC(/C=C/c2ccccc2)=NO1 | i | i | nt | i | i | nt
COC(=O)c1[nH]c2cc(C)ccc2c1NC(=O)CN1CCCc2ccccc21 | i | i | 66.5 | i | i | i
CC1CCc2c(sc(Nc3nc4c(F)cccc4s3)c2C(N)=O)C1 (centres undefined) | i | i | 56 | i | i | i
Cc1occc1C(=O)Nc1cc(S(=O)(=O)N2CCOCC2)ccc1OC(C)C | i | i | i | i | nt | nt
CC(=O)Nc1ccc(S(=O)(=O)Nc2ncccn2)cc1 | i | i | i | i | i | i
O=C(NCCc1ccc2c(c1)OCCO2)c1cc(S(=O)(=O)N2CCCC2)ccc1Br | i | i | nt | nt | nt | nt
CCOc1ccc(NS(=O)(=O)c2ccc(C(=O)N(C)Cc3cccc(OC)c3OC)cc2)cc1 | i | i | i | i | i | i
